According to ChEMBL document CHEMBL3352325, “Synthesis and biological evaluation of novel aniline-derived asiatic acid derivatives as potential anticancer agents” (Eur J Med Chem, 2014):

How the values were obtained:
[1] = test system: NCI-H460; assay: Cytotoxicity against human NCI-H460 cells after 48 hrs by MTT assay; assay type: functional, cell-based; details: NCI-H460, 48 h
Outline: (§1)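 Cells grown in medium with 10% heat-inactivated FBS, 5% CO2, 37 °C. Compounds given in medium with 1% DMSO at 1.25–20 graded concentrations; 1% DMSO medium served as control. MTT (5 mg/mL) added, formazan dissolved in DMSO, absorbance read at 570/630 nm. Survival expressed relative to negative control. IC50 by Bliss method (n=5), at least three independent experiments, mean ± SD.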

[2] = test system: HUVEC; assay: Cytotoxicity against human HUVEC cells after 48 hrs by MTT assay; assay type: cell-based; outline: as §1
[3] = Cytotoxicity against human SMMC-7404 cells after 48 hrs by MTT assay; assay type: functional, cell-based; details: SMMC-7404, 48 h; outline: as §1
[4] = test system: HepG2; assay: Cytotoxicity against human HepG2 cells after 48 hrs by MTT assay; assay type: functional, cell-based; details: HepG2, 48 h; outline: as §1
[5] = test system: MGC-803; assay: Cytotoxicity against human MGC803 cells after 48 hrs by MTT assay; assay type: functional, cell-based; details: MGC-803, 48 h; outline: as §1
[6] = test system: HeLa; assay: Cytotoxicity against human HeLa cells after 48 hrs by MTT assay; assay type: functional, cell-based; outline: as §1

| SMILES | IC50 [1] [µM] | IC50 [2] [µM] | IC50 [3] [µM] | IC50 [4] [µM] | IC50 [5] [µM] | IC50 [6] [µM] |
| --- | --- | --- | --- | --- | --- | --- |
| Cc1ccc(NC(=O)[C@]23CC[C@@H](C)[C@H](C)[C@H]2C2=CC(=O)[C@@H]4[C@@]5(C)C[C@@H](O)[C@H](O)[C@@](C)(CO)[C@@H]5CC[C@@]4(C)[C@]2(C)CC3)cc1Cl | 19.1 | > 100 | 20.6 | 18.4 | 20.1 | 16 |
| C[C@H]1[C@H](C)CC[C@]2(C(=O)Nc3ccc(Cl)c(Cl)c3)CC[C@]3(C)C(=CC(=O)[C@@H]4[C@@]5(C)C[C@@H](O)[C@H](O)[C@@](C)(CO)[C@@H]5CC[C@]43C)[C@H]12 | 21.4 | > 100 | 17.2 | 13.8 | 13.9 | 12.4 |
| C[C@H]1[C@H](C)CC[C@]2(C(=O)Nc3cccc(Br)c3)CC[C@]3(C)C(=CC(=O)[C@@H]4[C@@]5(C)C[C@@H](O)[C@H](O)[C@@](C)(CO)[C@@H]5CC[C@]43C)[C@H]12 | 24.8 | > 100 | 22.4 | 20.4 | 15.5 | 16.2 |
| C[C@H]1[C@H](C)CC[C@]2(C(=O)O)CC[C@]3(C)C(=CC[C@@H]4[C@@]5(C)C[C@@H](O)[C@H](O)[C@@](C)(CO)[C@@H]5CC[C@]43C)[C@H]12 [ASIATIC ACID] | 39.6 | > 100 | 40.8 | 34.9 | 22.6 | 37.3 |
| C[C@H]1[C@H](C)CC[C@]2(C(=O)Nc3ccc(F)c(Cl)c3)CC[C@]3(C)C(=CC(=O)[C@@H]4[C@@]5(C)C[C@@H](O)[C@H](O)[C@@](C)(CO)[C@@H]5CC[C@]43C)[C@H]12 | 24.2 | > 100 | 19.1 | 19.4 | 14.1 | 14.2 |
| C[C@H]1[C@H](C)CC[C@]2(C(=O)Nc3ccc(Br)c(F)c3)CC[C@]3(C)C(=CC(=O)[C@@H]4[C@@]5(C)C[C@@H](O)[C@H](O)[C@@](C)(CO)[C@@H]5CC[C@]43C)[C@H]12 | 16.4 | > 100 | 17.4 | 28.4 | 16 | 9.71 |
| C[C@H]1[C@H](C)CC[C@]2(C(=O)Nc3ccccc3F)CC[C@]3(C)C(=CC(=O)[C@@H]4[C@@]5(C)C[C@@H](O)[C@H](O)[C@@](C)(CO)[C@@H]5CC[C@]43C)[C@H]12 | 61.6 | > 100 | 23.2 | > 100 | 19.9 | 32.5 |
| Cc1ccc(NC(=O)[C@]23CC[C@@H](C)[C@H](C)[C@H]2C2=CC(=O)[C@@H]4[C@@]5(C)C[C@@H](O)[C@H](O)[C@@](C)(CO)[C@@H]5CC[C@@]4(C)[C@]2(C)CC3)cc1 | 30.2 | > 100 | > 100 | 22.6 | 14.6 | 32.5 |
| Cc1cccc(NC(=O)[C@]23CC[C@@H](C)[C@H](C)[C@H]2C2=CC(=O)[C@@H]4[C@@]5(C)C[C@@H](O)[C@H](O)[C@@](C)(CO)[C@@H]5CC[C@@]4(C)[C@]2(C)CC3)c1 | 21.8 | > 100 | 16.1 | 19.4 | 21.2 | 14.6 |
| C[C@H]1[C@H](C)CC[C@]2(C(=O)Nc3ccc(Br)cc3)CC[C@]3(C)C(=CC(=O)[C@@H]4[C@@]5(C)C[C@@H](O)[C@H](O)[C@@](C)(CO)[C@@H]5CC[C@]43C)[C@H]12 | 31.2 | > 100 | > 100 | 21.3 | 20.6 | 18.5 |
| C[C@H]1[C@H](C)CC[C@]2(C(=O)Nc3ccc(F)cc3)CC[C@]3(C)C(=CC(=O)[C@@H]4[C@@]5(C)C[C@@H](O)[C@H](O)[C@@](C)(CO)[C@@H]5CC[C@]43C)[C@H]12 | 31.9 | > 100 | > 100 | > 100 | 26.6 | 20.8 |
| COc1cccc(NC(=O)[C@]23CC[C@@H](C)[C@H](C)[C@H]2C2=CC(=O)[C@@H]4[C@@]5(C)C[C@@H](O)[C@H](O)[C@@](C)(CO)[C@@H]5CC[C@@]4(C)[C@]2(C)CC3)c1 | 23.1 | > 100 | 23.5 | 8.89 | 24.3 | 17.8 |
| COc1ccc(NC(=O)[C@]23CC[C@@H](C)[C@H](C)[C@H]2C2=CC(=O)[C@@H]4[C@@]5(C)C[C@@H](O)[C@H](O)[C@@](C)(CO)[C@@H]5CC[C@@]4(C)[C@]2(C)CC3)cc1 | > 100 | > 100 | > 100 | 16.6 | 30.1 | > 100 |
| Cc1ccc(C)c(NC(=O)[C@]23CC[C@@H](C)[C@H](C)[C@H]2C2=CC(=O)[C@@H]4[C@@]5(C)C[C@@H](O)[C@H](O)[C@@](C)(CO)[C@@H]5CC[C@@]4(C)[C@]2(C)CC3)c1 | 27.5 | > 100 | 15.7 | 25.5 | 20.7 | 16 |
| C[C@H]1[C@H](C)CC[C@]2(C(=O)Nc3cccc4ccccc34)CC[C@]3(C)C(=CC(=O)[C@@H]4[C@@]5(C)C[C@@H](O)[C@H](O)[C@@](C)(CO)[C@@H]5CC[C@]43C)[C@H]12 | 16.6 | > 100 | 20.4 | 21.3 | 19.9 | 14 |
| C[C@H]1[C@H](C)CC[C@]2(C(=O)Nc3ccc(Cl)cc3)CC[C@]3(C)C(=CC(=O)[C@@H]4[C@@]5(C)C[C@@H](O)[C@H](O)[C@@](C)(CO)[C@@H]5CC[C@]43C)[C@H]12 | 12.8 | > 100 | 17.2 | 29.8 | 22.5 | 13.1 |
| C[C@H]1[C@H](C)CC[C@]2(C(=O)Nc3cccc(Cl)c3)CC[C@]3(C)C(=CC(=O)[C@@H]4[C@@]5(C)C[C@@H](O)[C@H](O)[C@@](C)(CO)[C@@H]5CC[C@]43C)[C@H]12 | 24.4 | > 100 | 34.4 | 11.6 | 19.4 | 14.2 |
| Cc1cc(Br)ccc1NC(=O)[C@]12CC[C@@H](C)[C@H](C)[C@H]1C1=CC(=O)[C@@H]3[C@@]4(C)C[C@@H](O)[C@H](O)[C@@](C)(CO)[C@@H]4CC[C@@]3(C)[C@]1(C)CC2 | 23.8 | > 100 | 17 | 22.8 | 14.6 | 15.7 |
| C[C@H]1[C@H](C)CC[C@]2(C(=O)Nc3ccccc3)CC[C@]3(C)C(=CC(=O)[C@@H]4[C@@]5(C)C[C@@H](O)[C@H](O)[C@@](C)(CO)[C@@H]5CC[C@]43C)[C@H]12 | 12.2 | > 100 | > 100 | > 100 | > 100 | 26.9 |
| O=c1[nH]cc(F)c(=O)[nH]1 [FLUOROURACIL] | – | – | 40.2 | 30 | – | – |
| COc1ccccc1NC(=O)[C@]12CC[C@@H](C)[C@H](C)[C@H]1C1=CC(=O)[C@@H]3[C@@]4(C)C[C@@H](O)[C@H](O)[C@@](C)(CO)[C@@H]4CC[C@@]3(C)[C@]1(C)CC2 | 18.4 | > 100 | 16.2 | 10.9 | 19 | 34.5 |
